Measurements as given in ChEMBL document CHEMBL3045952, “Design, synthesis, and fungicidal activity of novel analogues of pyrrolnitrin” (J Agric Food Chem, 2009).

Experiments:
Type in all cases: functional
Conditions in all cases: read-out: GI
[1] = tested on: Botryosphaeria berengeriana; test: Fungicidal activity against Botryosphaeria berengeriana assessed as mycelium growth inhibition at 50 ug/mL by mycelium growth rate method
Summary of the method: (§1)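 In vitro mycelium growth rate method, with fenpiclonil as control. Compounds were tested at 50, 20 and 10 μg mL-1. Mycelial diameters were measured once the mycelia had grown completely. Inhibition (%) = (D1 − D2)/D1 × 100, where D1 is the mean mycelial diameter in the blank and D2 is the mean diameter with compound.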

[2] = tested on: Botryosphaeria berengeriana; test: Fungicidal activity against Botryosphaeria berengeriana assessed as mycelium growth inhibition at 20 ug/mL by mycelium growth rate method; summary of the method: as §1
Alternaria solani [3] = test: Fungicidal activity against Alternaria solani assessed as mycelium growth inhibition at 20 ug/mL by mycelium growth rate method; summary of the method: as §1
Alternaria solani [4] = test: Fungicidal activity against Alternaria solani assessed as mycelium growth inhibition at 50 ug/mL by mycelium growth rate method; summary of the method: as §1
Fusarium graminearum [5] = test: Fungicidal activity against Fusarium graminearum assessed as mycelium growth inhibition at 50 ug/mL by mycelium growth rate method; summary of the method: as §1
Fusarium graminearum [6] = test: Fungicidal activity against Fusarium graminearum assessed as mycelium growth inhibition at 10 ug/mL by mycelium growth rate method; summary of the method: as §1
[7] = tested on: Botryosphaeria berengeriana; test: Fungicidal activity against Botryosphaeria berengeriana assessed as mycelium growth inhibition at 10 ug/mL by mycelium growth rate method; summary of the method: as §1
Mycosphaerella arachidis [8] = test: Fungicidal activity against Mycosphaerella arachidis assessed as mycelium growth inhibition at 10 ug/mL by mycelium growth rate method; summary of the method: as §1
Fusarium graminearum [9] = test: Fungicidal activity against Fusarium graminearum assessed as mycelium growth inhibition at 20 ug/mL by mycelium growth rate method; summary of the method: as §1
Fusarium oxysporum [10] = test: Fungicidal activity against Fusarium oxysporum assessed as mycelium growth inhibition at 20 ug/mL by mycelium growth rate method; summary of the method: as §1
Fusarium oxysporum [11] = test: Fungicidal activity against Fusarium oxysporum assessed as mycelium growth inhibition at 10 ug/mL by mycelium growth rate method; summary of the method: as §1
Alternaria solani [12] = test: Fungicidal activity against Alternaria solani assessed as mycelium growth inhibition at 10 ug/mL by mycelium growth rate method; summary of the method: as §1
Mycosphaerella arachidis [13] = test: Fungicidal activity against Mycosphaerella arachidis assessed as mycelium growth inhibition at 20 ug/mL by mycelium growth rate method; summary of the method: as §1
Fusarium oxysporum [14] = test: Fungicidal activity against Fusarium oxysporum assessed as mycelium growth inhibition at 50 ug/mL by mycelium growth rate method; summary of the method: as §1
Mycosphaerella arachidis [15] = test: Fungicidal activity against Mycosphaerella arachidis assessed as mycelium growth inhibition at 50 ug/mL by mycelium growth rate method; summary of the method: as §1

SMILES	inhibition of growth at 50 µg/mL [1] [%]	inhibition of growth at 20 µg/mL [2] [%]	inhibition of growth at 20 µg/mL (Alternaria solani [3]) [%]	inhibition of growth at 50 µg/mL (Alternaria solani [4]) [%]	inhibition of growth at 50 µg/mL (Fusarium graminearum [5]) [%]	inhibition of growth at 10 µg/mL (Fusarium graminearum [6]) [%]	inhibition of growth at 10 µg/mL [7] [%]	inhibition of growth at 10 µg/mL (Mycosphaerella arachidis [8]) [%]	inhibition of growth at 20 µg/mL (Fusarium graminearum [9]) [%]	inhibition of growth at 20 µg/mL (Fusarium oxysporum [10]) [%]	inhibition of growth at 10 µg/mL (Fusarium oxysporum [11]) [%]	inhibition of growth at 10 µg/mL (Alternaria solani [12]) [%]	inhibition of growth at 20 µg/mL (Mycosphaerella arachidis [13]) [%]	inhibition of growth at 50 µg/mL (Fusarium oxysporum [14]) [%]	inhibition of growth at 50 µg/mL (Mycosphaerella arachidis [15]) [%]
O=[N+]([O-])c1cc(Cl)ccc1-c1ccsc1[N+](=O)[O-]	25	10	0	9	0	0	0	0	0	0	0	0	0	17	0
O=[N+]([O-])c1cc(-c2ccc(F)cc2[N+](=O)[O-])cs1	46	10	25	41	12	0	4	11	0	17	7	6	27	25	44
O=[N+]([O-])c1cc(-c2ccc(Cl)cc2[N+](=O)[O-])cs1	2	0	0	19	4	0	0	0	0	0	0	0	0	17	2
O=[N+]([O-])c1ccccc1-c1ccsc1	88	68	30	75	65	13	20	0	43	31	12	0	0	68	18
O=[N+]([O-])c1cc(Cl)ccc1-c1ccsc1	80	38	20	55	39	13	14	0	21	43	25	0	6	75	25
O=[N+]([O-])c1cc(F)c(Cl)cc1-c1ccsc1	80	74	35	60	47	0	64	0	30	43	18	0	18	87	25
O=[N+]([O-])c1cc(Cl)cc(Cl)c1-c1ccsc1[N+](=O)[O-]	27	17	32	38	0	0	2	0	0	14	10	16	11	28	27
O=[N+]([O-])c1cc(F)ccc1-c1ccsc1[N+](=O)[O-]	14	4	25	48	0	0	0	0	0	7	0	9	0	17	16
O=[N+]([O-])c1ccc(F)cc1-c1ccsc1[N+](=O)[O-]	10	0	16	29	0	0	0	0	0	0	0	0	0	21	11
O=[N+]([O-])c1sccc1-c1c(Cl)cc(Cl)c(Cl)c1[N+](=O)[O-]	40	13	26	34	0	0	0	5	0	0	0	0	25	22	40
O=[N+]([O-])c1ccccc1-c1ccsc1[N+](=O)[O-]	30	25	16	25	23	6	0	8	14	13	0	9	16	22	25
O=[N+]([O-])c1ccc(F)cc1-c1ccsc1	72	36	25	75	65	21	0	0	43	50	18	5	12	87	25
O=[N+]([O-])c1cc(-c2cc(Cl)c(F)cc2[N+](=O)[O-])cs1	14	2	16	25	0	0	0	0	0	7	0	0	11	10	16
O=[N+]([O-])c1cc(-c2cc(F)ccc2[N+](=O)[O-])cs1	27	8	16	35	16	0	0	0	0	10	0	0	22	28	33
